Experimental data published in ChEMBL document CHEMBL3826882, “Discovery of 1-((2R,4aR,6R,7R,7aR)-2-Isopropoxy-2-oxidodihydro-4H,6H-spiro[furo[3,2-d][1,3,2]dioxaphosphinine-7,2'-oxetan]-6-yl)pyrimidine-2,4(1H,3H)-dione (JNJ-54257099), a 3'-5'-Cyclic Phosphate Ester Prodrug of 2'-Deoxy-2'-Spirooxetane Uridine Triphosphate Useful for HCV Inhibition” (J Med Chem, 2016).
Blank lines part the entries; values can stand above or below the compound they belong to.

Tests used:
[1] = Drug metabolism in dog primary hepatocytes assessed as 1-[(4aR,6R,7R,7aR)-2-hydroxy-2-oxidodihydro-4H-spiro[furo[3,2-d][1,3,2]dioxaphosphinine-7,2'-oxetan]-6-yl]pyrimidine-2,4(1H,3H)-dione formation at 2 to 62.5 uM after 4 hrs using radiolabelled compound by LC-MS/MS analysis; type: ADME, cell-based, Canis lupus familiaris, Hepatocyte
Outline: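 Study A: primary cultured hepatocytes (mouse, rat, dog, human) incubated with 2 or 62.5 µM 5'-[3H]-labelled prodrug for 4 and 24 h. Cell lysates were analysed for triphosphate. Supernatants were protein-precipitated and profiled by HPLC with radioactivity detection. Cyclic monophosphate was also assessed by LC/MS/MS.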

Hepatocyte [2] = assay: Prodrug conversion in mouse primary hepatocytes assessed as 2'-deoxy-2'-spirooxetane uridine triphosphate level per million cells at 62.5 uM after 4 hrs using radiolabelled compound by LC-MS/MS analysis; type: ADME, cell-based
Outline: (§1)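 Study A: fresh primary hepatocyte cultures from mouse, rat, dog and human incubated with tritiated prodrug at 2 or 62.5 µM for 4 or 24 h. Triphosphate in cell lysates reported as pmol/million hepatocytes. Duplicate or single measurements.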

[3] = Stability in dog primary hepatocyte supernatant assessed as parent compound level at 2 uM after 4 to 24 hrs using radiolabeled compound by HPLC analysis; type: ADME, cell-based, Canis lupus familiaris; details: hepatocytes
Outline: (§2)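 Fresh primary hepatocyte cultures incubated with tritiated prodrug (5'-[3H]) at 2 and 62.5 µM for 4 and 24 h. Supernatants taken after protein precipitation and profiled by HPLC with radioactivity detection. Cell lysates profiled for metabolites by radio-LC. Cyclic monophosphate also measured by LC/MS/MS.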

Hepatocyte [4] = assay: Drug metabolism in rat primary hepatocyte supernatant assessed as 1-((4R,5R,7R,8R)-8-hydroxy-7-(hydroxymethyl)-1,6-dioxaspiro[3.4]octan-5-yl)pyrimidine-2,4(1H,3H)-dione formation at 2 to 62.5 uM after 4 to 24 hrs using radiolabeled compound by HPLC analysis; type: ADME, cell-based; details: hepatocytes; outline: as §2
Hepatocyte [5] = assay: Prodrug conversion in rat primary hepatocytes assessed as 2'-deoxy-2'-spirooxetane uridine triphosphate level per million cells at 2 uM after 24 hrs using radiolabelled compound by LC-MS/MS analysis; type: ADME, cell-based; outline: as §1
[6] = Stability in dog primary hepatocytes assessed as parent compound level at 2 to 62.5 uM after 4 hrs using radiolabeled compound by LC-MS/MS analysis; type: ADME, cell-based, Canis lupus familiaris, Hepatocyte; outline: as §2
Hepatocyte [7] = assay: Stability in human primary hepatocyte supernatant assessed as parent compound level at 2 uM after 4 to 24 hrs using radiolabeled compound by HPLC analysis; type: ADME, cell-based; details: hepatocytes
Hepatocyte [8] = assay: Prodrug conversion in human hepatocytes assessed as 2'-deoxy-2'-spirooxetane uridine triphosphate formation in presence of pan-PDE inhibitor ibudilast by LC-MS/MS analysis; type: ADME, cell-based
[9] = AUC (0 to last) in mouse plasma at 50 mg/kg, po; type: ADME, organism-based; set-up: dose 50 mg/kg, route oral, time 0 - last
Outline: (§3)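 Oral dose 50 mg/kg, formulated in 20% HP-β-cyclodextrin. Prodrug and triphosphate were measured in plasma and liver (ng/mL or ng/g). Parameters derived were Cmax, tmax, AUC0-last, AUC0-inf and t1/2. Some prodrug data come from two independent studies.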

Liver [10] = assay: AUC (0 to last) in rat liver assessed as 2'-deoxy-2'-spirooxetane uridine triphosphate at 50 mg/kg, po; type: ADME, organism-based; details: in vivo; outline: as §3
Hepatocyte [11] = assay: Prodrug conversion in mouse primary hepatocytes assessed as 2'-deoxy-2'-spirooxetane uridine triphosphate formation measured at 8 hrs by LC-MS/MS analysis; type: ADME, cell-based
Outline: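 Hepatocyte primary cultures followed over time for triphosphate formation in cell lysates: rat and mouse up to 24 h, human up to 96 h.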

Liver [12] = assay: Tlast in rat liver at 50 mg/kg, po; type: ADME, organism-based; details: in vivo
Outline: (§4)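 Single oral dose of 50 mg/kg formulated in 20% HP-β-cyclodextrin. Prodrug and its triphosphate were measured in plasma and liver (ng/mL or ng/g) over time, and Cmax, tmax, AUC, tlast and t1/2 were derived. For some analytes, data from two independent studies are reported.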

Hepatocyte [13] = assay: Prodrug conversion in human cryopreserved hepatocytes assessed as 2'-deoxy-2'-spirooxetane uridine triphosphate level per million cells at 10 uM after 8 hrs by LC-MS/MS analysis; type: ADME, cell-based
Outline: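 Plated cryopreserved hepatocytes (study B) incubated with 10 µM unlabeled prodrug for 2, 8 or 24 h. Triphosphate measured in cell lysates and expressed as pmol/million hepatocytes. Quantification limit 2 ng/10^6 cells.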

Liver [14] = assay: Tlast in mouse liver assessed as 2'-deoxy-2'-spirooxetane uridine triphosphate at 50 mg/kg, po; type: ADME, organism-based; details: in vivo; outline: as §4
[15] = Half life in mouse liver at 50 mg/kg, po; type: ADME, organism-based
Outline: (§5)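 Single oral dose of 50 mg/kg in 20% HP-β-cyclodextrin. Prodrug and triphosphate measured in plasma and liver over time (tlast 6–30 h). Half-life, Cmax, tmax and AUC0-last derived; liver/plasma ratio taken from AUC0-last. Prodrug data pooled from two independent studies.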

Hepatocyte [16] = assay: Prodrug conversion in human hepatocytes assessed as 2'-deoxy-2'-spirooxetane uridine triphosphate formation in presence of CYP2C8 and CYP2C9 inhibitor montelukast by LC-MS/MS analysis; type: ADME, cell-based
Liver [17] = assay: AUC (0 to infinity) in mouse liver at 50 mg/kg, po; type: ADME, organism-based; set-up: dose 50 mg/kg, route oral, time infinity; details: in vivo; outline: as §3
Hepatocyte [18] = assay: Drug metabolism in human hepatocytes assessed as ((4R,5R,7R,8R)-5-(2,4-dioxo-3,4-dihydropyrimidin-1(2H)-yl)-8-hydroxy-1,6-dioxaspiro[3.4]octan-7-yl)methyl dihydrogen phosphate formation in presence of CYP3A4 inhibitor ritonavir by LC-MS/MS analysis; type: ADME, cell-based
[19] = Cmax in mouse liver at 50 mg/kg, po; type: ADME, organism-based; set-up: dose 50 mg/kg, route oral
[20] = AUC (0 to infinity) in mouse plasma at 50 mg/kg, po; type: ADME, organism-based; set-up: dose 50 mg/kg, route oral, time infinity; outline: as §3
[21] = Ratio of AUC (0 to last) in mouse liver to AUC (0 to last) in mouse plasma; type: ADME; outline: as §5
Liver [22] = assay: AUC (0 to last) in mouse liver at 50 mg/kg, po; type: ADME, organism-based; details: in vivo; outline: as §3
Hepatocyte [23] = assay: Drug metabolism in human hepatocytes assessed as ((4R,5R,7R,8R)-5-(2,4-dioxo-3,4-dihydropyrimidin-1(2H)-yl)-8-hydroxy-1,6-dioxaspiro[3.4]octan-7-yl)methyl dihydrogen phosphate formation in presence of CYP2C8 and CYP2C9 inhibitor montelukast by LC-MS/MS analysis; type: ADME, cell-based
Liver [24] = assay: AUC (0 to last) in rat liver at 50 mg/kg, po; type: ADME, organism-based; details: in vivo; outline: as §3
CYP3A4 = CYP3A4 (Homo sapiens, UniProt P08684); assay: Drug metabolism in baculovirus infected insect cell microsomes expressing human CYP3A4 assessed as CYP3A4-mediated half life at 22.7 uM; type: ADME
Outline: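 Incubation at 22.7 µM with human CYP3A4 supersomes. Intrinsic clearance (µL/min.pmol P450) and half-life (min) were determined.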

Liver [25] = assay: Cmax in dog liver assessed as 2'-deoxy-2'-spirooxetane uridine triphosphate at 50 mg/kg, po; type: ADME, organism-based, Canis lupus familiaris; set-up: dose 50 mg/kg, route oral; details: in vivo
[26] = Cmax in rat plasma at 50 mg/kg, po; type: ADME, organism-based; set-up: dose 50 mg/kg, route oral
Plasma = assay: Tlast in mouse plasma at 50 mg/kg, po; type: ADME, organism-based; details: in vivo; outline: as §4

Chain of CYP3A4 (P08684 whole entry): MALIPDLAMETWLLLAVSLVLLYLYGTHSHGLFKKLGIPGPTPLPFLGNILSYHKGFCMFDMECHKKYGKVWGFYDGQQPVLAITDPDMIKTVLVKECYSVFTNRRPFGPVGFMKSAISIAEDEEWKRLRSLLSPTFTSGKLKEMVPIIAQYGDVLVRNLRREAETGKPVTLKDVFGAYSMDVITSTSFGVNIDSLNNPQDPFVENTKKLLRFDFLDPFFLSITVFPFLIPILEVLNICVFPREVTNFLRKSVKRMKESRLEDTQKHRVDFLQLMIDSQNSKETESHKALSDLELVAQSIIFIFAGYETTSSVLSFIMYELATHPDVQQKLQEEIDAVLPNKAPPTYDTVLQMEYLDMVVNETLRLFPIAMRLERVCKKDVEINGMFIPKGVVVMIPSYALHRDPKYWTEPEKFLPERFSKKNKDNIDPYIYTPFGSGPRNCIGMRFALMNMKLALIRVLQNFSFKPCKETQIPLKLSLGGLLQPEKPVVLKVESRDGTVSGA

Drug metabolism [1]: metabolite_detected | Drug metabolism (Hepatocyte [2]): 0.12 pmol | Stability [3]: Stable | Drug metabolism (Hepatocyte [4]): metabolite_detected | Drug metabolism (Hepatocyte [5]): 0.027 pmol | Stability [6]: Stable | Stability (Hepatocyte [7]): Stable
SMILES: [3H]C1O[P@](=O)(OC(C)C)O[C@@H]2[C@@H]1O[C@@H](n1ccc(=O)[nH]c1=O)[C@@]21CCO1 (stereo partly drawn)

SMILES: CC(C)O[P@@]1(=O)OC[C@H]2O[C@@H](n3ccc(=O)[nH]c3=O)[C@@]3(CCO3)[C@@H]2O1
Drug metabolism (Hepatocyte [8]): metabolite_notdetected | AUC(0-t) [9]: 2560 ng·h/mL | AUClast (Liver [10]): 719469 ng·h/g | Drug metabolism (Hepatocyte [11]): metabolite_detected | Tlast (Liver [12]): 6 h | Drug metabolism (Hepatocyte [13]): 0.172 pmol | Tlast (Liver [14]): 24 h | half-life [15]: 2.1 h | Drug metabolism (Hepatocyte [16]): metabolite_detected | AUC (Liver [17]): 1706 ng·h/g | Drug metabolism (Hepatocyte [18]): metabolite_notdetected | Cmax [19]: 701 ng/g | AUC(0-inf) [20]: 2620 ng·h/mL | Kp [21]: 0.57 | AUClast (Liver [22]): 1456 ng·h/g | Drug metabolism (Hepatocyte [23]): metabolite_detected | AUClast (Liver [24]): 2489 ng·h/g | half-life at 22.7 µM (CYP3A4): 2.18 h | Cmax (Liver [25]): 46600 ng/g | Cmax [26]: 1290 ng/mL | Tlast (Plasma): 24 h
